Sampled rows, rich in hits. Any-hit rate of the full collection: about 4.4%.
HSF1 inhib = HSF1 inhibition | AID 2098 | NIH3T3-HGL HSE-luciferase, MG132-induced, luminescence 8 h; stronger effect = lower value | 300,000 tested, 0.77% active | activity change, negative = inhibition, % at 7.5 µM (by protocol);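 active = more than half of replicate wells show activity change below -50%, luminescence cut by over half; inconclusive = some wells, but at most half, below -50%; inactive = no replicate well below -50%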;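 note: luciferase reports HSF-1 transcriptional activity via heat shock element; 0% = median of DMSO wells and -100% = zero luminescence signal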
HIF activator = HIF pathway transcriptional activation | U2OS HRE-luciferase reporter, luminescence; normalized: DMSO 0%, desferrioxamine 100% | activation, % at 7.5 µM (by protocol) | 300,000 tested, 0.32% active | AID 1910;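 active = mean activation of at least 10% of the iron chelator positive control signal, with at least half of replicates also reaching 10%; inconclusive = mean and replicate majority disagree about reaching 10%; inactive = mean and most replicates under 10%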
Calb FLC = C. albicans growth modulation with fluconazole | C. albicans CaCi-2 + fluconazole, Alamar Blue growth, 48 h | growth inhibition, % (no concentration beside the values) | 300,000 tested, 0.57% active;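 active = growth inhibition above about 58% in most replicates, limit read from the data, passing the limit was not always enough; inconclusive = exactly half the replicates above a set limit; inactive = most replicates below a set limit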;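 note: all wells also contain fluconazole at 8 µg/ml as a sub-toxic cotreatment; 0% = median of DMSO wells and 100% = median of geldanamycin control wells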
HSF-1 act = increases HSF-1 driven luciferase reporter signal | NIH3T3-HGL HSF-1 luciferase reporter, MG132, 8 h; 100% = twice DMSO control signal | activation, % at 9 µM | 300,000 tested, 1.7% active | AID 504408;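 active = mean replicate activation of at least 50% with a set share of replicates each reaching 50%; inconclusive = only one of those two conditions met; inactive = mean below 50% and too few replicates reaching it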;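 note: 0% = median of the neutral control wells and 100% = twice that signal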
T cruzi repl = blocks replication of Trypanosoma cruzi; T. cruzi beta-gal in NIH3T3, luminescence, 90 h; inhibition, % (no concentration beside the values); AID 1885; 300,000 tested, 1.4% active;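 active = mean inhibition across valid replicates above about 55%, limit read from the data; inconclusive = mean below that limit but half or more replicates reach it; inactive = mean below it, under half of replicates reach it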;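 note: signal also drops with host cell toxicity which is not excluded here; 0% = plate median of DMSO wells and 100% = zero luminescence signal; higher percent means less beta-gal luminescence so fewer parasites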
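System: mouse NIH/3T3 fibroblasts infected with β-gal-expressing T. cruzi Tulahuen C4 / Input: NIH/3T3 cells, 5,000 per well / Buffer or medium: Low-serum DMEM with 2% FBS / Probe or stimulus: 5000 reporter trypomastigotes per well / Schedule: ≥90 h infection period, 3 h prior cell attachment / Measured by: GalScreen luminescence, 60 min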
* hit, by the source's call; u = inconclusive; x = no result shown.

SMILES	HSF1 inhib	HIF activator	Calb FLC	HSF-1 act	T cruzi repl
O=C(Nc1ccc2c(c1)OCCO2)c1cccc2nc3ccccc3nc12	6.8	-0.4	52.2	20.5	65.3*
CC1(C)CN(c2ccccc2)N(C(=O)c2ccc(F)cc2)C1=O	8.3	-0.1	5.2	1.1	17.0
Nn1c(Cc2ccccc2F)nnc1SCn1nnc2ccccc2c1=O	4.8	0.0	23.8	10.6	3.2
C/C(=N\N1CCN(c2ccccc2)CC1)c1ccncc1	6.8	0.3	1.7	7.1	-0.8
O=C(O)CN1C(=O)/C(=C/c2ccccc2Br)Oc2ccccc21	15.8	2.7	8.7	69.5*	-10.8
COc1ccc(OC)c(NC(=O)C2CCCN(S(=O)(=O)c3c(C)noc3C)C2)c1 (stereo not given)	3.1	-0.8	-4.6	-11.0	5.2
O=C(CCl)N(c1ccccc1)c1ccccc1	-5.9	-2.1	57.6	-13.7	-8.3
Cc1ccc(NC(=O)[C@@H]2CCCN2C(=O)[C@@H]2Cc3ccccc3CN2)c(C)c1	10.1	1.3	-17.5	18.8	-2.9
CN(C)c1cccc(C(=O)Nc2cccc(F)c2)c1	-3.5	2.7	0.1	-16.2	14.1
CSCc1ccc(C(=O)NCc2ccc(C)cc2)cc1	0.5	1.2	-1.1	-9.7	-13.5
COc1cc(S(=O)(=O)N2CCC(O)(c3cccc(C(F)(F)F)c3)CC2)ccc1-n1cnnn1	-0.3	-0.2	1.4	3.6	60.9*
CCN(CC)c1ccc(/C=N/N2CCN(Cc3ccccc3)CC2)cc1	-0.7	-0.9	-11.6	-0.2	15.9
Cc1ccc2cc(C3C(C#N)=C(N)Oc4c3ccc3cccnc43)c(=O)[nH]c2c1 (stereo not given)	1.5	1.2	87.1*	10.0	-7.7
COc1cccc(-c2cc(C(=O)Nc3ccc(N(C)C(C)=O)cc3)c3cc(Br)ccc3n2)c1	13.6	-0.2	-13.3	40.9	60.9*
N#C/C(=C\c1cn(Cc2ccc(F)cc2)c2ccccc12)C(=O)NCc1ccco1	-2.3	-0.7	1.1	15.5	-6.2
CCN(CC)CCN(C(=O)c1ccc(CN2CCCCC2)o1)C(C(=O)NC1CCCCC1)c1ccc(F)cc1 (stereo not given)	-2.1	0.0	-1.9	14.8	16.6
O=C(CN1CCN(Cc2ccccc2Cl)CC1)N=Nc1c(O)[nH]c2ccccc12	11.5	-0.6	3.1	52.1*	11.9
O=C(CN1CCN(Cc2ccccc2)CC1)N/N=C\C=C/c1ccco1	-68.5*	-0.1	42.4	-75.9	-46.5
COc1cc2c(cc1OC)C(c1cc(Br)ccc1F)N(C(=O)CCl)CC2 (stereo not given)	-96.8*	-18.4	-3.3	-97.1	64.9*
COc1ccccc1N1CCN(Cc2c[nH]c3ccccc23)CC1	-0.6	-0.6	-5.7	3.6	57.6*
O=C(NC(=S)Nc1ccc(N2CCCCC2)cc1)c1ccco1	19.6	1.7	5.9	29.8	23.1
CCN(c1ccccc1)S(=O)(=O)c1ccc(OC)c(NC(=O)CNCCc2ccccc2)c1	9.6	-0.5	0.1	21.0	57.8*
CC(=O)Nc1ccc(NC(=O)c2ccc(Cn3cc(Cl)cn3)cc2)cc1	x	0.2	-20.9	x	-3.3
COc1cccc(CN(C)CC(=O)Nc2ccccc2N2CCOCC2)c1OC	x	0.3	-7.3	x	18.2
c1ccc(CCNc2ncnc3ccccc23)cc1	2.3	2.2	93.7*	11.0	22.1
SMILES	HSF1 inhib	HIF activator	Calb FLC	HSF-1 act	T cruzi repl
O=C1C=C(N(CCO)Cc2ccccc2)c2ccccc2C1=O	-9.5	-5.3	-4.2	-4.2	77.7*
CN1CCC(OC(=O)c2cccc(Cl)c2)CC1	-5.5	0.0	-3.5	-13.9	59.8*
O=C(NCCc1nc2ccccc2[nH]1)c1cccc(Br)c1	3.8	0.0	17.8	4.7	55.7*
COc1cccc(-n2c(SCc3cc(=O)oc4cc(O)c(O)cc34)nc3ccccc3c2=O)c1	-3.6	-0.8	106.4*	17.8	7.8
Cc1cccc(OCC(=O)OCC(=O)N2CCN(C(=O)c3ccco3)CC2)c1C	-2.3	0.4	-6.6	-0.4	-13.0
Cc1ccc(NC(=O)c2cc(C)n(-c3cccc(C)c3)c2C)cc1	-70.3*	-0.1	6.1	-74.7	3.5
COC(=O)c1ccc(Nc2ncnc3c2cnn3-c2cccc(C)c2)cc1	5.3	0.2	-3.9	10.1	5.5
Cc1ccc(C(=O)N(Cc2cccnc2)Cc2cc3cc(C)ccc3n3nnnc23)cc1	2.9	-0.3	-12.7	8.1	66.7*
c1ccc(CCNc2ccnc3cc4ccccc4cc23)cc1	11.3	-7.9	64.9	18.5	58.8*
Cc1ccc(C2N(c3ccccc3)C(=S)N3CCCN23)cc1 (stereo not given)	-82.4*	0.1	1.1	-85.8	-4.5
CN(C)CCCN(C(=O)c1ccc(C(=O)c2ccccc2)cc1)c1nc2ccc(F)cc2s1	-2.8	1.0	-4.0	1.0	57.2*
O=C1c2ccc3c4c(ccc(c24)C(=O)N1CCCCO)C(=O)N(CCCCO)C3=O	37.0	-5.0	67.2	u	68.4*
COc1ccc(CNC(=O)Oc2ccccc2)cc1Cl	41.2	-1.6	-5.8	94.1*	-1.1
C/C(=N\NC(=O)c1nnn(-c2nonc2N)c1CN(C)c1ccccc1)c1ccccc1O	-2.8	0.1	-5.8	14.0	64.5*
Cc1cc(C(C)(C)C)oc1C(=O)N(CC(=O)NC1CCCC1)c1c(C)cccc1C	-52.8*	-0.3	10.5	-57.7	31.9
O=c1c2ccccc2nnn1CSc1ncnc2ccccc12	77.8	0.0	-1.0	112.2*	-4.2
Cc1ccc(N/N=C/c2ccc3c(c2)OCCO3)cc1Cl	-18.0	1.0	102.3*	-23.5	11.4
Cc1ccc(C2N(C)C(=O)c3ccccc3N2C)cc1 (stereo not given)	-2.0	-0.3	-13.8	0.0	-11.6
CCc1ccc2[nH]c(=O)c(C3C(C#N)=C(N)Oc4c3ccc3cccnc43)cc2c1 (stereo not given)	2.9	3.3	109.5*	3.7	58.8*
COc1ccc(C)cc1NC(=O)C1CCCN(S(=O)(=O)c2ccc3c(c2)CCCN3C(C)=O)C1 (stereo not given)	0.3	-0.3	-35.6	-0.6	0.5
Cc1ccc(-c2nnc(SCC(=O)N/N=C/c3c(C)nn(-c4ccccc4)c3C)n2-c2ccccc2)cc1	6.8	-0.3	-0.2	18.3	12.8
COc1ccc(S(=O)(=O)N(C)C2CCN(C)CC2)cc1	-5.7	0.0	-1.3	-11.5	28.3
COc1ccccc1CNC(=O)C1CCN(S(=O)(=O)c2ccc3c(c2)C(C)(C)C(=O)N3C)CC1	-8.0	-0.3	3.1	-0.2	-0.5
CCOCCn1c(COc2ccc(C)cc2)nc2ccccc21	47.3	3.3	0.4	75.9*	15.3
COC(CN(C(=O)CCl)C(C(=O)NC1CCCCC1)c1ccccc1C)OC (stereo not given)	-5.5	-0.7	3.8	-13.5	-8.4
Cc1ccc(S(=O)(=O)Nc2cccc3cccnc23)cc1	62.5	-0.3	7.4	81.3*	48.9
O=C(COC(=O)/C=C/C(=O)OCC(=O)Nc1ccccc1F)Nc1ccccc1F	53.4	-0.5	0.3	66.2*	-8.1
COC(=O)c1ccc(NC(=O)C2CC3CCC2C3)cc1 (stereo not given)	18.2	1.9	0.4	44.6	-17.2
COc1ccc(CN(C)Cc2c(O)ccc3ccccc23)cc1	195.2	2.0	-4.1	218.6*	36.3
